m5-HT2A agonist – agonists of mouse serotonin 5-HT2A receptor (HTR2A). P35363. CHO-K1 mHTR2A beta-arrestin complementation, luminescence; percent of 30 µM serotonin response. activation, % at 7.6 µM. 360,000 tested, 0.66% active. AID 624169;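 active means activation above a run cutoff, the mean activation of all tested compounds plus 3 SD, cut at about 14% in these data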;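 further: 0% = plate median of compound wells and 100% = 30 µM serotonin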
AHR activator – activates the human aryl hydrocarbon receptor. AHR-responsive luciferase reporter cells, luminescence. activation, % at 5 µM. 320,000 tested, 2.5% active. AID 2796; in the data active means activation above about 47%;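 further: 0% = vehicle wells and 100% = reference agonist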
MC4R ag barr – human MC4R agonism via beta-arrestin | U2OS MC4R beta-arrestin complementation, luminescence; percent of melanotan II response, DMSO zero | activation, % at 8.9 µM | 360,000 tested, 0.98% active | P32245;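 active means activation above a per-plate cutoff, the mean activation of sample wells on that plate plus 3 SD, cut at about 8% in these data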
Target sequence (P32245 whole entry, looked up): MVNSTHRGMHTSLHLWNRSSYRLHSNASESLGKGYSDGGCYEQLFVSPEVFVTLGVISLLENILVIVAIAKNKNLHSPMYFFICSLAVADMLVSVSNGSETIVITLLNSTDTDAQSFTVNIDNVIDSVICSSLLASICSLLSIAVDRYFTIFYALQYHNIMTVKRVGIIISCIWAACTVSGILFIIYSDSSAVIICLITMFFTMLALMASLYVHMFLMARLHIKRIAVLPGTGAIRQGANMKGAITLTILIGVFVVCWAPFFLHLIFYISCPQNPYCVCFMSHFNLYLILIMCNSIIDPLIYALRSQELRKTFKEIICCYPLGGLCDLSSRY
FXN GAA850 act – increases GAA850 frataxin promoter reporter activity; HEK293 lucGAA850 FXN promoter luciferase reporter, 24 h; percent of 10 µM SAHA response; activation, % at 6 µM; 360,000 tested, 0.56% active; AID 540364;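 active means activation above the average of all compounds screened plus 3 SD, cutoff fixed separately per campaign, cut at about 7.5% in these data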;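 further: 0% = DMSO wells and 100% = 10 µM SAHA wells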
MC4R antag cAMP – human MC4R antagonism in cAMP assay; MC4R-expressing cells, MTII-stimulated cAMP, LANCE TR-FRET; 360,000 tested, 0.48% active; inhibition, % at 6.5 µM; P32245;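 active means inhibition above its plate's cutoff, the mean of tested wells on that plate plus 3 SD, cut at about 29% in these data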;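 further: 0% = Melanotan II alone and 100% = Melanotan II plus saturating MCL0020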
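Assay system: U2OS cells stably expressing human melanocortin 4 receptor (MC4R) / Dosing: 6.5 µM / Timing: compound 30 min, challenge 1 h, detection 1 h / Measured by: Eu-cAMP/anti-cAMP TR-FRET, emission 671 nm / Replicates: singlicate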
MC4R barr ag – human MC4R beta-arrestin agonism confirmation. shares compounds with MC4R ag barr. U2OS MC4R beta-arrestin recruitment, luminescence; scaled DMSO 0%, Melanotan II 100%. 2,400 tested, 31% active. activation, % at 8.9 µM;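 active means mean activation across replicates above the hit cutoff set in the earlier primary screen, cut at about 8% in these data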
MOR DOR agonist – counter-screen for MC4R agonists: agonists of mu-delta opioid heterodimer | U2OS PathHunter beta-arrestin, beta-gal luminescence; percent of deltorphin B response, DMSO zero | activation, % at 9.2 µM | shares compounds with MC4R ag barr | 2,400 tested, 5.8% active;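 active means mean activation across replicates exceeds the hit threshold derived in the earlier primary screen, cut at about 18% in these data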;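 further: 100% = deltorphin B at 0.9 µM final and 0% = DMSO alone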
Numbers without * were called inactive; x = no result shown. A selection: hits, their analogues and other compounds. The true share with any hit is near 4.7%.

SMILES	m5-HT2A agonist	AHR activator	MC4R ag barr	FXN GAA850 act	MC4R antag cAMP	MC4R barr ag	MOR DOR agonist
CC(C)(C)c1ccc2c(c1)OC(C(=O)N/N=C\c1ccc[nH]1)CO2 (stereo not drawn)	5	0	11*	-4	11	4	10
O=C(Nc1ccc(Cl)cc1)C1Cc2c(-c3cccc(F)c3)ccnc2O1 (stereo not drawn)	-2	x	3	1	-6	x	x
Cc1ccc(/C=C2\SC(=S)N(CCC(=O)NNS(=O)(=O)c3ccccc3)C2=O)cc1	3	-2	47*	3	14	1	6
COc1cc(NC(=O)CCN2CCN(c3ccccc3OC)CC2)cc(OC)c1	-4	x	5	-2	-1	x	x
COCCn1c(SCC(=O)Nc2ccc(NC(=O)c3ccco3)c(OC)c2)nc2ccccc2c1=O	0	-1	27*	-3	-4	8	16
CCC(CO)Oc1cc(NCc2ccc(C(F)(F)F)cc2)c2ncn(C(C)C)c2c1 (stereo not drawn)	-1	5	1	0	5	x	x
CC(c1ccccc1)c1nnc(NC(=O)c2ccc3c(c2)OCO3)s1 (stereo not drawn)	6	10	15*	-2	3	-2	4
Cc1ccc(OCC(=O)Nc2sc3c(c2C#N)CCC3)cc1C	5	6	14*	1	3	2	5
Cc1ccc(C)c(NC(=O)Cn2nc(-c3ccccc3)nc2-c2ccccc2)c1	5	-1	2	-3	2	x	x
Cc1cccc(NS(=O)(=O)c2ccc3oc(=O)ccc3c2)c1C	-2	0	1	-1	10	x	x
CC1(C(=O)Nc2cccc3cccnc23)CCN1Cc1ccc(-c2ccccc2)o1 (stereo not drawn)	0	x	-1	-1	4	x	x
Cn1ncc2cc3c(Nc4ccc(Cl)cc4)cccc3nc21	0	x	x	x	x	x	x
O=Cc1cn(-c2ccccc2)nc1-c1ccccc1	-2	-4	1	2	14	x	x
Cc1nc2c(sc(=S)n2Cc2ccco2)c(=O)n1CC(=O)Nc1cc(F)ccc1F	2	-1	12*	-2	9	6	4
O=c1cc(-c2ccc(O)cc2)oc2c1ccc1ccccc12	-2	-2	50*	-2	-3	4	4
CCCCOc1ccc(C(=O)N/C(=C\c2cccc([N+](=O)[O-])c2)C(=O)OCc2ccco2)cc1	-1	-1	20*	-1	10	-1	2
O=c1[nH]c(SCc2ccc(F)cc2Cl)nc2ccccc12	-2	-1	10*	2	-7	2	6
COc1ccc(C(=O)N/N=C\C(C)=C\c2ccccc2)cc1OC	9	3	-2	1	-2	x	x
O=C(Cc1csc(-c2ccccc2)n1)Nc1ccc(C(F)(F)F)cc1	-2	55*	14*	-2	4	4	11
COC(=O)C1=C(C)Nc2nnnn2C1c1ccccc1Cl (stereo not drawn)	-1	0	0	-2	9	x	x
Fc1ccccc1/C=N/Nc1nc2ccccc2o1	-11	18	13*	5	-1	-1	5
NC(Cc1ccc(C(F)(F)F)cc1)c1csc(NC(=O)Nc2ccccc2)n1 (stereo not drawn)	-3	x	19*	5	1	19*	13
COc1ccc(C(CC(=O)c2ccc(C)cc2)Sc2ccccc2N)cc1 (stereo not drawn)	1	x	1	3	15	x	x
CC(=O)Nc1ccc(-c2csc(Nc3cc(C)ccn3)n2)cc1	0	-2	-2	2	2	x	x
OCCNc1nc(N2CCCC2)nc(N2CCCC2)n1	9	1	-1	1	8	x	x
SMILES	m5-HT2A agonist	AHR activator	MC4R ag barr	FXN GAA850 act	MC4R antag cAMP	MC4R barr ag	MOR DOR agonist
Clc1cccc(-c2nc(NCc3cccnc3)c3ccccc3n2)c1	-2	8	-2	-5	-2	x	x
Cc1cccc(C(=O)Nc2sc3c(c2C#N)CCCCC3)c1	8	9	17*	4	-2	-1	5
CCS(=O)(=O)NCCc1cc2c(OC)ccc(OC)c2[nH]c1=O	0	6	-2	-2	-3	x	x
COc1ccc(C2C3=C(CCCC3=O)Nc3c(-c4ccccc4)c(C)nn32)cc1 (stereo not drawn)	-2	10	0	-2	7	x	x
S=C(Nc1ccc(Cl)c(Cl)c1)N1CCN(c2ccccn2)CC1	0	19	15*	0	27	2	7
COc1cc2ccccc2cc1C(=O)OCc1nc2ccsc2c(=O)[nH]1	-1	2	15*	2	4	4	6
Cc1cccc(C)c1NC(=O)c1cc(S(=O)(=O)N2CCC3(CC2)OCCO3)ccc1F	6	x	0	-2	9	x	x
CCc1ccc(NC(=O)CSc2nnc(-c3n[nH]c4ccccc34)n2-c2ccccc2)cc1	-5	2	10*	4	4	5	9
CC(C)c1cc(C(=O)N2CCCC(C(=O)c3ccc4ccccc4c3)C2)on1 (stereo not drawn)	-5	1	-1	0	19	x	x
CCN(CC)S(=O)(=O)c1ccc(-c2nnc(SCC(=O)Nc3ccc4c(c3)OCO4)o2)cc1	6	34	10*	1	4	2	5
CC(=O)Nc1cc(-c2cccc(C(=O)NCCN(C)C)c2)cn2c(-c3ccccc3)cnc12	-2	x	2	-2	11	x	x
COc1ccc(NC(=S)N/N=C/c2cccn2Cc2ccccc2F)cc1	1	20	10*	0	13	0	7
O=C(CSc1nc2cc(Cl)ccc2o1)NC1CC1	0	-2	-4	0	1	x	x
COc1ccccc1C(=O)O/N=C1/CCCc2c1ccc(OC)c2[N+](=O)[O-]	0	11	20*	2	-1	6	9
CC(C)Cn1c(N)cc(=O)n(C)c1=O	1	2	-5	-1	11	x	x
C/C(=N\NC(=O)COc1cccc2ccccc12)c1cccs1	1	28	17*	0	0	17*	6
COC(=O)[C@]1(C)N[C@H](CN(C)C(=O)Nc2ccc(C)cc2)[C@@H]2C(=O)N(C)C(=O)[C@@H]21	11	-1	0	2	0	x	x
N/C(Cc1ccc(Cl)cc1)=N\OC(=O)c1cccc2ccccc12	1	2	11*	-2	3	11*	13
C=CCc1cccc(/C=N/NC(=O)CCCNc2ccc(C)cc2)c1O	0	3	16*	1	-1	0	3

Assay outcomes (PubChem BioAssay)
